Key:
[1] = system: murine genetically engineered T-ALL and human T-ALL cell lines such as MOLT4, Jurkat, HPB-ALL and KARPAS45; settings: cited from earlier work
T-ALL cell lines = type: cell-based, human; settings: read-out: IC50 values, 72 hours of culture
How it was run: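 Human T-ALL cell lines (CEM, Jurkat, MOLT4, Loucy, PEER) were cultured with a range of test compound concentrations for 72 hours. IC50 was calculated from the dose-response curves. Values are means ± S.D. of three independent experiments, compared by one-way ANOVA with Tukey's multiple comparison test.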

Jurkat cells = test: Systemic T-ALL, tail-vein injection of luciferase-expressing Jurkat cells; type: in vivo, NOD/SCID mice; settings: S2157 50 mg/kg, OG-L002 12.5 mg/kg (its MTD), twice a week for 3 weeks
[2] = for changes in complete blood count, liver and kidney functions, histopathological examination of some organs: NOD/SCID mice treated with up to 150 mg/kg
[3] = system: CD34-positive normal hematopoietic progenitor cells; test: Viability of CD34-positive normal bone marrow progenitor cells; type: cell-based; settings: 72 hours, with stem cell factor and thrombopoietin
How it was run: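 Purchased CD34-positive normal bone marrow progenitor cells were cultured with stem cell factor and thrombopoietin, without or with various concentrations of test compound, for 72 hours. Jurkat cells were treated in parallel as a control. Viability was measured by MTT reduction as a percentage of untreated controls. Values are mean ± S.D. of three independent experiments, compared by one-way ANOVA with Bonferroni post-hoc test.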

[4] = system: mitogen-activated normal T-lymphocytes; test: Viability of mitogen-activated normal T-lymphocytes; type: cell-based
[5] = Pharmacokinetic study, plasma and brain concentrations by LC-MS/MS; type: in vivo, NOD/SCID mice; settings: for Brain/Plasma ratio / AUC / Brain concentration at 0.5 h / Plasma concentration at 0.5 h / T1/2 / nAUC (dose-normalized AUC): NOD.CB17-PrkdcSCID/J mice, single intraperitoneal injection, 50 mg/kg, n = 3; for Brain/Plasma ratio: 0.5 h
T-ALL cells = test: Subcutaneous T-ALL xenograft; type: in vivo, NOD/SCID mice; settings: for side effects / size of subcutaneous tumors: intraperitoneal injection at 50 mg/kg, 3 times a week
MOLT4 cells [6] = type: in vivo, NOD/SCID mice; settings: for effect on CNS leukemia: murine xenotransplant model, histopathological examination / imaging
MOLT4 cells [7] = test: Isobologram / combination index analysis with anti-leukemic drugs; type: cell-based, human; settings: 72 hours
How it was run: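 MOLT4 cells exposed to each of several anti-leukemia drugs, without or with the test compound, for 72 h to generate dose-response curves for each combination. Combination index calculated by the Chou–Talalay method; CI <1.0 taken as synergism. Mean ± S.D. from three independent experiments.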

[8] = system: ZEB2-positive ETP-ALL cell lines such as Loucy and PEER; test: Efficacy in relation to ZEB2 expression in T-ALL and ETP-ALL cell lines; type: cell-based, human
primary T-ALL cells = test: Combination with anti-leukemic drugs in primary T-ALL cells; type: cell-based, human
T-ALL = settings: read-out: IC50 values; cited from earlier work
[9] = single intraperitoneal injection at 50 mg/kg, NOD/SCID and ICR mice

SMILES	IC50 (T-ALL cell lines)	anti-leukemic activity in Jurkat-transplanted mice (Jurkat cells)	viability of CD34-positive normal hematopoietic progenitor cells [3]	viability of mitogen-activated normal T-lymphocytes [4]	Brain/Plasma ratio [5]	AUC [5]	Brain concentration at 0.5 h [5]	Plasma concentration at 0.5 h [5]	T1/2 [5]	nAUC (dose-normalized AUC) [5]	side effects (T-ALL cells)	size of subcutaneous tumors (T-ALL cells)	effect on CNS leukemia (MOLT4 cells [6])	combined effect with L-asparaginase (MOLT4 cells [7])	combined effect with dexamethasone (MOLT4 cells [7])	efficacy in ZEB2-positive ETP-ALL cell lines [8]	changes in complete blood count, liver and kidney functions, histopathological examination of some organs [2]	other results
O=C(O)c1ccc(CN2CCC(CN[C@@H]3C[C@H]3c3ccccc3)CC2)cc1 [GSK2879552]	–	–	–	–	–	–	–	–	–	–	–	–	–	–	–	–	–	pro-apoptotic activity [1]: failed to show pro-apoptotic activity
N[C@H]1C[C@@H]1c1ccc(-c2cccc(O)c2)cc1 [OG-L002, reference compound]	≥ 20 µM	failed to show anti-leukemic activity	–	–	–	–	–	–	–	–	–	–	–	–	–	–	–	maximum tolerated dose (MTD) ([2]; NOD/SCID mice, intraperitoneal injection): 12.5 mg/kg; dose after which recipients died immediately ([2]; NOD/SCID mice, intraperitoneal injection, unknown causes): ≥ 25 mg/kg
N[C@@H]1C[C@H]1c1cc(F)cc(F)c1OCc1ccccc1 [S2101]	≥ 20 µM	–	–	–	–	–	–	–	–	–	–	–	–	–	–	–	–	–
Cl.N[C@H]1CCN(C(=O)CN[C@@H]2C[C@H]2c2cc(F)cc(F)c2OCc2ccccc2)C1 [S2116]	–	–	did not affect the viability	modestly inhibited	0.17 ± 0.03	41.78 ± 8.66 µM·h	1.35 ± 0.39 µmol/kg	8.17 ± 2.80 µM	10.88 ± 2.97 h	0.84 ± 0.17 µM·h	negligible side effects, such as moderate leukocytosis and thrombocytopenia without bleeding tendency	less than 20 % of that in the untreated control	failed to eradicate CNS disease	synergistic	additive	relatively ineffective	no obvious changes were observed	overall survival of MOLT4-inoculated mice (T-ALL cells; MOLT4-inoculated NOD/SCID mice): significantly prolonged; combined effect with cytosine arabinoside (MOLT4 cells [7]): additive
CN1CCN(C(=O)CN[C@@H]2C[C@H]2c2cc(F)cc(F)c2OCc2ccccc2)CC1.Cl [S2157]	–	therapeutic benefit of S2157 including the eradication of CNS disease	did not affect the viability	modestly inhibited	13.0 ± 6.26	5.75 ± 3.67 µM·h	64.0 ± 3.46 µmol/kg	5.71 ± 2.47 µM	0.88 ± 0.04 h	0.11 ± 0.07 µM·h	negligible side effects, such as moderate leukocytosis and thrombocytopenia without bleeding tendency	less than 20 % of that in the untreated control	CNS leukemia nearly disappeared	synergistic	synergistic	relatively ineffective	no obvious changes were observed	brain/plasma concentration ratio relative to S2116 [5, 9]: > 75 fold; maximal brain concentration relative to S2116 [5, 9]: approximately 50 fold; hazard ratio against untreated mice, single agent (MOLT4 cells [6]; 50 mg/kg ip twice a week, log-rank test, P = 0.0246): 0.2371; hazard ratio against untreated control, combination with dexamethasone (MOLT4 cells [6]; S2157 50 mg/kg ip twice a week plus dexamethasone 10 mg/kg ip 5 times a week): 0.1787; neurotoxicity (MOLT4 cells [6]; murine xenografts): without detectable neurotoxicity; growth of MOLT4 cells (bioluminescence) (MOLT4 cells [6]; twice-per-week injection at either 30 mg/kg or 50 mg/kg): almost completely suppressed the growth of MOLT4 cells in most but not all mice; combined effect with 4-hydroxycyclophosphamide (4-OHCY) (MOLT4 cells [7]): additive; combined effect with bortezomib (MOLT4 cells [7]): additive; combined effect with L-asparaginase (primary T-ALL cells): synergy; combined effect with dexamethasone (primary T-ALL cells): synergy
Cn1cc(C(=O)Nc2ccc([C@@H]3C[C@H]3NCC3CC3)cc2)cn1 [T-3775440]	–	–	–	–	–	–	–	–	–	–	–	–	–	–	–	–	–	IC50 (T-ALL): > 10 µM

Source: article PMC6397674 (Clinical cancer research : an official journal of the …, 2018)
